# Source: PubChem BioAssay
# PAD4 FP inh: inhibitors of human PAD4; Q9UM07; recombinant PAD4, RCA probe fluorescence polarization; inhibition, % at 6.36 µM; 330,000 tested, 0.41% active;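 active = percent inhibition above a cutoff equal to the mean of all tested compounds plus 3 SD, cut at about 15% in these data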;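 note: 0% = PAD4 with RCA probe and DMSO and 100% = probe without PAD4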
# Target sequence (Q9UM07 whole entry, looked up): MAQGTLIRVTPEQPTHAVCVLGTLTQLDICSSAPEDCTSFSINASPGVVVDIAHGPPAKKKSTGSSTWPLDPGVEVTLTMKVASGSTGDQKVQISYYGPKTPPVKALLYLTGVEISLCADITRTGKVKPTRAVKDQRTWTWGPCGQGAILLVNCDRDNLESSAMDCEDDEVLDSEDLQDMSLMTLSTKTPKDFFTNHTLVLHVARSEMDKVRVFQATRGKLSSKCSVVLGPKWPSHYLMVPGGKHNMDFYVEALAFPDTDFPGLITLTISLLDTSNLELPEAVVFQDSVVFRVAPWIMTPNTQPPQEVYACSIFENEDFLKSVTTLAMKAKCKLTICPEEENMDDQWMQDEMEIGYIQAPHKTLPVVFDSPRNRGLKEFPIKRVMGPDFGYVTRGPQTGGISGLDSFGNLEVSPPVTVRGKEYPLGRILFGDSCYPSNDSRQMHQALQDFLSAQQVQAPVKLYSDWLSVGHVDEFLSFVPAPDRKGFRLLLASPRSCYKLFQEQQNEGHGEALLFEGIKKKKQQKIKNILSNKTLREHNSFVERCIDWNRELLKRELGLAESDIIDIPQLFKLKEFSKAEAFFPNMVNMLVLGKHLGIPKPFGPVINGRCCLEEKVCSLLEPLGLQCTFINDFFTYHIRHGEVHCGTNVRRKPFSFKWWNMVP
# GSTO1 inh: counter-screen for RBBP9 inhibitors: inhibitors of human GSTO1 | recombinant GSTO1, activity-based probe fluorescence polarization | P78417 | inhibition, % at 5.96 µM | 300,000 tested, 1.1% active;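 active = inhibition above the campaign mean inhibition plus 3 SD, cut at about 35% in these data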;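 note: 0% = GSTO1-1 with DMSO and 100% = wells lacking GSTO1-1 enzyme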
# CTSL1 counter: blocks F. hepatica cathepsin L1 in PFM18AAP counter-screen; recombinant F. hepatica cathepsin L1, Z-Leu-Arg-MCA fluorescence; inhibition, % at 5.96 µM; 300,000 tested, 0.49% active; AID 1906;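 active = inhibition above the mean of all tested compounds plus 3 SD, set per screening campaign, cut at about 17% in these data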;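 note: 0% = plate median of test compound wells and 100% = 1 µM Z-Phe-Ala-diazomethylketone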
# Apaf1 inhib: blocks human Apaf-1 apoptosome activity; O14727; inhibition, % at 20 µM; reconstituted apoptosome caspase-3 activity, DEVD-Rh110 fluorescence; 330,000 tested, 0.71% active; AID 489030; active = inhibition of at least 40% at 20 µM;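 note: plate controls were DMSO wells for no effect and DEVD-CHO caspase inhibitor wells for full effect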
#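 System: Apoptosome proteins | Medium: Hepes pH 7.5 with detergent and BSA | Also added: Cytochrome c trigger plus (Z-DEVD)2-Rh110 caspase-3 substrate | Incubation: 30 min compound preincubation, 50 min activation, room temperature | Detection: Rhodamine 110 fluorescence at Ex 480/Em 540 nm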
# UCH37 DUB inh: inhibitors of human deubiquitinating enzyme UCH37 | purified proteasome/UCH37, Ub-AMC cleavage fluorescence | inhibition, % (no concentration beside the values) | 330,000 tested, 0.33% active | AID 588478;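 active = mean inhibition over replicate wells above about 20%, limit read from the data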;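 note: 0% = compound-free wells with enzyme and 100% = wells lacking proteasome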
#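 Material: Human UCH37 enzyme supplied as purified proteasome complex | Schedule: 30 min compound-proteasome preincubation then 25 min substrate reaction, room temperature | Detection: AMC fluorescence from Ub-AMC cleavage, excitation 355 nm, emission 460 nm | Benchmarks: Wells without proteasome as full block, compound-free enzyme plus substrate as uninhibited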
# PP5 primary: inhibitors of human protein phosphatase 5 (PP5); purified PP5c, OMFP substrate fluorescence; inhibition, % at 6.7 µM; 320,000 tested, 0.18% active;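 active = inhibition above the campaign's mean inhibition across all tested compounds plus 3 SD, cut at about 9.5% in these data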;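 note: 0% = DMSO only and 100% = 100 µM cantharidin control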
# Apaf-1 inh conf2: Apaf-1 inhibition, single-dose confirmed; AID 504614; shares compounds with Apaf1 inhib; inhibition, % at 20 µM; 1,800 tested, 25% active; reconstituted apoptosome, caspase-3 DEVD-Rh110 fluorescence;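 active = mean inhibition of at least 40% at 20 µM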;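 note: plate controls were DMSO wells for no effect and DEVD-CHO caspase inhibitor control wells for full effect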
# Rh110 interf inh: counter-screen for Apaf-1 inhibitors: fluorescence interference; shares compounds with Apaf1 inhib; Rh110 fluorescence interference, quenched caspase reaction; activation (fluorescence interference), % at 20 µM; 1,800 tested, under 10 active; AID 504615;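 active = signal rise of 40% or more at 20 µM, treated as a fluorescence artifact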
# Fluor interf inh: Apaf-1 inhibitor counter-screen fluorescence artifact | 460 tested, under 10 active | fluorescence interference counterscreen, Apaf-1 assay format | shares compounds with Apaf1 inhib | IC50, µM | AID 588538; call rule not given here
# * hit, by the source's call; i = inactive; . = not tested or not shown. Sampled rows, rich in hits. Any-hit rate of the full collection: about 2%.
SMILES,PAD4 FP inh,GSTO1 inh,CTSL1 counter,Apaf1 inhib,UCH37 DUB inh,PP5 primary,Apaf-1 inh conf2,Rh110 interf inh,others
O=C(O)c1ccccc1C=NNc1nc(N2CCCCC2)nc(N2CCCCC2)n1,.,.,.,.,2,.,.,.,
COC(=O)c1ccc(C(=O)Nc2ccc(N)cc2N)cc1,-6,8,-1,48*,-6,4,13,1,
CC(=NNC(=S)NC(C)C)c1ccc2c(c1)OCCO2,.,.,.,.,6,.,.,.,
CCC(CO)Oc1cc(NCc2ccccc2OC)c2ncn(C(C)C)c2c1 (configuration not stated),-5,.,.,61*,2,.,33,-1,
Cc1ccc(CN2CC(C(=O)N3CCN(S(=O)(=O)c4ccc(C)cc4C)CC3)CC2=O)cc1 (configuration not stated),0,.,.,48*,3,2,26,7,
COc1cccc(C2C(C#N)=C(N)OC(C(C)(C)C)=C2C#N)c1 (configuration not stated),-5,12,1,5,-2,-1,.,.,
O=C(CCNC(=O)c1ccc(Cl)cc1)NCCCN1CCOCC1,1,.,.,48*,3,1,36,-3,
COC(=O)C1=C(C)N(Cc2ccccc2)C(=O)N[C@H]1c1cccc(C(F)(F)F)c1,6,5,1,25,4,5,.,.,
CCOC(=O)c1c(CC(C)C)csc1NC(=O)C(C)C,-8,2,7,15,6,1,.,.,
CCOc1cccc(-c2c(C(=O)NN=Cc3ccoc3)nnn2-c2nonc2N)c1,.,.,.,.,2,.,.,.,
Cc1ccc(C=NNC(=O)CSc2nc3ccccc3o2)cc1,.,.,.,.,3,.,.,.,
CCc1ccc(NC(=S)Nc2cccc3cnccc23)cc1,-8,11,0,89*,0,0,43*,21,Fluor interf inh=>100
CCc1ccc(-n2c(C)cc(C=NNC(=O)OC)c2C)cc1,.,.,.,.,4,.,.,.,
Cc1[nH]n(-c2ccccc2)c(=O)c1/C=N/N(C)c1ccccc1,2,-1,-5,80*,.,1,15,-2,
Cc1ccc(P(=O)(CO)c2ccc(C)cc2)cc1,-2,2,4,-3,0,1,.,.,
O=C1C(=C(O)c2ccccc2)C(=O)c2ccccc21,-16,-21,2,41*,16,9,13,-7,
C#CCOCCOCCOCCNc1nc(N2CCN(C(=O)[C@H]([C@@H](C)CC)n3cc([C@@H](N)Cc4ccc(O)cc4)nn3)CC2)nc(N2CCN(C(=O)[C@H](CCCCN)n3cc([C@@H](N)CO)nn3)CC2)n1,-2,-3,16,52*,0,3,0,1,
COc1cc(N)c(C(=O)c2nccc3cc(OC)c(OC)cc23)cc1OC,0,4,-6,-8,5,1,.,.,
Cc1c(CCOC(=O)C2C3CC4CC(C3)CC2C4)sc[n+]1CC(=O)c1ccc(Br)cc1 (configuration not stated),-4,3,-5,50*,4,4,32,6,
c1ccc(N2CCN(Cc3ccnc4ccccc34)CC2)cc1,-3,-3,-1,-22,3,2,.,.,
Cc1c(CCOC(=O)c2ccc(Cl)cc2Cl)sc[n+]1CC(=O)c1ccc(Br)cc1,1,.,.,71*,2,.,29,9,
CCOC(=O)c1c(-c2ccccc2)csc1NC(=O)CSc1ccccc1,-7,-2,-5,11,4,3,.,.,
COc1cccc(CN(C)C(=O)c2ccc(C)c(S(=O)(=O)N3CCCCC3)c2)c1,1,.,.,40*,3,4,40,11,
CC(=O)NN=C(C)c1cccc(NC(=O)c2cccs2)c1,.,.,.,.,8,.,.,.,
COc1cccc(C(=O)NN=c2sc3ccccc3n2C)c1,.,.,.,.,4,.,.,.,
O=[N+]([O-])c1ccc(O)c(C=Nc2ccc3nc(-c4ccccc4)[nH]c3c2)c1,-3,-2,3,17,-267,0,.,.,
O=C1c2[nH]nc(-c3ccccc3O)c2C(c2cccc(Cl)c2)N1Cc1ccco1 (configuration not stated),-1,-16,3,42*,3,8,34,4,
O=C(O)COc1ccc(Br)cc1C=NO,.,.,.,.,2,.,.,.,
O=c1[nH]c(CN2CCc3ccccc3C2)nc2ccccc12,-17,16,3,65*,-5,3,14,0,
